NR2E3 ag-1 = agonists of human nuclear receptor NR2E3. Q9Y5X4. GST-NR2E3/biotin-RetCOR TR-FRET, 1536-well. inhibition of corepressor binding, % at 4.78 µM. actives 0.12% (n = 320,000). AID 2300;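 active = percent inhibition above the cutoff of mean plus 3 SD of all tested compounds, set per screening campaign, cut at about 20% in these data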;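 also: 0% = DMSO wells and 100% = biotin wells as full block of FRET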
Target sequence (Q9Y5X4 whole entry, looked up): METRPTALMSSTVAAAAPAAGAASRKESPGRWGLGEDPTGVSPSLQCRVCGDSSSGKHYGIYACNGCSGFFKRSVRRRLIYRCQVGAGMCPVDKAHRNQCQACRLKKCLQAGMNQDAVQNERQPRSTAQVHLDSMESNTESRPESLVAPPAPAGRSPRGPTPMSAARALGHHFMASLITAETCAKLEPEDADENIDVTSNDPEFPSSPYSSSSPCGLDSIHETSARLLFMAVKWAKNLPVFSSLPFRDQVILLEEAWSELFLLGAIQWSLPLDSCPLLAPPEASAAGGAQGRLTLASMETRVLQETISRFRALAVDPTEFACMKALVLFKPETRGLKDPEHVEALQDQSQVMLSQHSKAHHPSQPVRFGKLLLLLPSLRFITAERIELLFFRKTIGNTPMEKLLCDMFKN
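Test system: GST-NR2E3 and biotin-RetCOR proteins | Quantity: 1.35 nM GST-tagged NR2E3 final | Medium: Tris pH 7.5 | Also added: 7 nM biotin-RetCOR | Dosing: Compound at 4.8 µM, single dose | Timing: 5 h at 4 °C | Detection: Time-resolved FRET | Read-out basis: Percent inhibition | Benchmarks: Biotin wells as high control, 0.6% DMSO wells as low control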
FGF22 binding = binders of recombinant human FGF22 by thermal shift; activity (Tm shift, normalised), % at 9.99 µM; SYPRO orange fluorescence; percent of sucrose octasulfate shift, DMSO zero; actives 1.5% (n = 340,000);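 active = mean Tm shift, scaled 0 neutral to 100 positive control, at about 1.3% or above, every replicate too, limit read from the data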
Target sequence (Q9HCT0 whole entry, looked up): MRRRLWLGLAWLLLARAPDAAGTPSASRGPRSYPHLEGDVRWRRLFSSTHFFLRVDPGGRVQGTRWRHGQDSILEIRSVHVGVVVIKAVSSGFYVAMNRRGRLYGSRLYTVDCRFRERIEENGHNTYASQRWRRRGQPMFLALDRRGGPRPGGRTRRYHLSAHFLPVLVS
NR2E3 ag-2 = agonists of human NR2E3 nuclear receptor | inhibition of corepressor binding, % at 3.98 µM | CHO-S Gal4-NCOR/VP16-NR2E3 two-hybrid, luciferase | actives 0.35% (n = 360,000);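 active = inhibition above the mean of all tested compounds plus 3 SD, cut at about 70% in these data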;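 also: 0% = DMSO with NR2E3 transfected cells and 100% = cells lacking NR2E3 construct; higher means lower luciferase signal from less NR2E3 corepressor binding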
miR-122 sensor = inhibitors of miR-122 in Huh7 cells. Huh7 miR-122 Renilla luciferase sensor, 48 h; neutral wells = 0, positive control = 100. activation (reporter increase), % at 12.5 µM. AID 602342. actives 0.3% (n = 340,000);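 active = mean replicate activation score at least 90 and every replicate individually at or above 90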;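 also: higher luciferase means less miR-122 activity so hits act as miR-122 inhibitors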
Jurkat NFkB inh = inhibitors of the PMA/ionomycin-induced NF-kB reporter in Jurkat cells. PMA/ionomycin-induced NF-kB luciferase reporter, luminescence. inhibition, % at 4 µM. actives 0.53% (n = 330,000). AID 435003; in the data active = inhibition above about 50%
697 NFkB inh = lowers PMA/ionomycin-induced NF-kB signal in 697 B cells; inhibition, % at 4 µM; 697 B-cell NF-kB luciferase reporter, 16 h; actives 0.33% (n = 330,000); in the data active = inhibition above about 35%
Active calls of the source: *; nt = not tested or not shown; [ ] = another dose, or the depositor's remark. In the library only some 2.2% were active in any assay of this set; here they are far more common.

SMILES	NR2E3 ag-1	FGF22 binding	NR2E3 ag-2	miR-122 sensor	Jurkat NFkB inh	697 NFkB inh
COc1cc(C)c(Cl)c(C)c1S(=O)(=O)NCc1cccnc1	5.0	nt	-9.2	121.3*	9.6	-0.7
Clc1cccc(Cl)c1CSc1nnc(CN2CCOCC2)n1-c1ccccc1	1.4	nt	-16.4	125.8*	-3.2	9.6
O=C(c1cc(COc2ccc3ncccc3c2)on1)N1CCCC(O)C1 (configuration not stated)	2.2	0.0	5.4	-5.6	7.4	1.1
CNC(=O)c1nnsc1S(=O)(=O)c1ccc(Cl)cc1	nt	43.0*	22.9	-30.9	17.7	28.2
COc1ccc(N2CC(C(=O)Nc3cc(C(F)(F)F)ccc3N3CCCC3)CC2=O)c(OC)c1 (configuration not stated)	-0.7	-0.7	-19.3	8.0	39.2	1.8
CCNc1sc(S(C)(=O)=O)nc1S(=O)(=O)c1ccc(Cl)cc1	0.9	43.4*	-4.0	1.5	15.3	-0.2
CCN(CC)C(=O)c1nc[nH]c1C(=O)N1CCC(C)CC1	nt	9.1*	-2.2	8.2	-1.6	-2.3
COc1cc(NS(=O)(=O)c2cc3c(cc2C)NC(=O)CO3)cc(OC)c1	2.7	0.1	13.5	101.4*	-8.3	-5.1
O=C(O)c1cc(-c2ccco2)nn1-c1ccc(Cl)cc1	nt	-0.1	-50.7	nt	nt	nt
CCN(c1ccc(NC(=O)COC(=O)c2ccc(C)s2)cc1)C(C)C	-4.2	43.1*	-25.1	-9.3	-10.5	15.2
C[C@@H]1CCCCO[C@H](CN(C)C(=O)C2CCCCC2)[C@@H](C)CN([C@H](C)CO)C(=O)c2cc(NS(=O)(=O)c3ccc(F)cc3)ccc2O1	nt	0.5	nt	4.6[16.7 µM]	nt	nt
C[C@@H]1CCCCO[C@H](CN(C)S(=O)(=O)c2cn(C)cn2)[C@@H](C)CN([C@H](C)CO)C(=O)c2cc(NS(=O)(=O)c3ccc(F)cc3)ccc2O1	nt	-0.1	nt	2.0[16.7 µM]	nt	nt
Cc1ccc(NC(=O)CN2C(=O)NC3(CCCc4ccccc43)C2=O)cc1S(=O)(=O)N1CCOCC1 (configuration not stated)	-2.1	43.9*	-1.4	4.9	5.0	19.0
O=C(Nc1ccc(S(=O)(=O)N2CCCC2)cc1)N1c2ccccc2Sc2ccccc21	-3.5	2.3*	-33.8	-4.0	-58.3	-42.1
C[C@H](CO)N1C[C@H](C)[C@H](CN(C)Cc2ccc3c(c2)OCO3)OCCCC[C@H](C)Oc2ccc(NC(=O)C3CCCCC3)cc2C1=O	nt	0.1	nt	11.0[16.7 µM]	nt	nt
CC(=O)Nc1ccc(NC(=O)c2ccccc2CCc2ccccc2)cc1	0.1	44.1*	-15.0	nt	1.4	-0.6
CC(C)NC(=O)Nc1ccc2c(c1)C(=O)N([C@H](C)CO)C[C@H](C)[C@H](CN(C)C(=O)Nc1ccc(F)cc1)OCCCC[C@H](C)O2	nt	-0.2	nt	-7.2[16.7 µM]	nt	nt
COc1ccc(-n2nc(C(=O)NCC(=O)NCC3COc4ccccc4O3)c3ccccc3c2=O)cc1 (configuration not stated)	0.9	43.1*	3.2	-3.4	-7.0	-11.9
CCOC(=O)/C=C1\SCC(=O)N1CC(=O)NCc1ccc(OC)c(OC)c1	1.8	43.1*	11.3	0.6	5.6	4.8
O=C(Nc1ccccc1NC(=O)c1csnn1)c1csnn1	2.6	43.2*	7.6	nt	12.9	-0.3
Cc1ccc(C)c(S(=O)(=O)/N=C2\C=C(NS(=O)(=O)c3ccccc3)C(=O)c3ccccc32)c1	-1.8	-0.1	19.3	17.3	1.0	0.7
CSc1ncccc1C(=O)NCCc1ccccc1	-1.8	43.2*	-26.0	-2.9	-1.5	-7.5
O=C(O)C1Nc2c(O)cc(Cl)c([N+](=O)[O-])c2C2C=CCC12 (configuration not stated)	13.3	2.7*	-44.0	nt	0.3	9.9
Cc1nc(-c2ccc(C(=O)Nc3ccc(F)cc3)cc2)cs1	-13.4	43.2*	-191.8	-7.3	-51.5	-97.9
O=C(N/C=C/c1ccco1)Nc1cccc(Cl)c1	0.6	-0.1	-5.7	-0.6	11.3	8.8
SMILES	NR2E3 ag-1	FGF22 binding	NR2E3 ag-2	miR-122 sensor	Jurkat NFkB inh	697 NFkB inh
CC(NC(=O)COC(=O)/C=C/c1ccc(Cl)cc1)c1ccccc1 (configuration not stated)	-2.1	43.5*	-23.0	-4.2	-24.5	7.1
CCN(CC)c1ccc(C=Nc2cccc(S(=O)(=O)N3CCOCC3)c2)c(O)c1	nt	0.4	-10.1	nt	4.7	-0.9
CCOC(=O)C1CCN(C/C=C/c2ccccc2[N+](=O)[O-])CC1	-0.9	-0.3	30.3	-2.2	-13.1	1.0
CN(Cc1nc(-c2cnccn2)no1)C1CC(C)(C)NC(C)(C)C1	0.3	43.3*	-9.2	nt	-1.9	15.0
CCOC(=O)/C=C1\SCC(=O)N1CC(=O)NCCc1ccc(F)cc1	2.4	0.1	-42.3	-1.9	-12.6	12.0
O=C(CN1CCCC1)OCCCc1ccccc1	2.0	43.9*	-21.3	-4.5	2.3	-10.4
C[C@@H]1CN([C@@H](C)CO)C(=O)Cc2cc(NS(=O)(=O)c3cccs3)ccc2O[C@H]1CN(C)C(=O)Nc1ccc(C(F)(F)F)cc1	nt	-0.2	nt	10.5[16.7 µM]	nt	nt
O=C(CCN1CCCCC1)NNC(=S)NC(=O)c1ccc(Br)cc1	-0.2	43.5*	-39.0	nt	2.2	8.1
CCCNC(=O)NC[C@@H]1[C@@H](c2ccc(C3=CCCC3)cc2)[C@H](CO)N1C(=O)CC	nt	-0.9	nt	342.9*[16.7 µM]	nt	nt
O=C(C[C@H]1C[C@H]2c3cc(NC(=O)c4cccnc4)ccc3O[C@H]2[C@@H](CO)O1)NCc1cccc(F)c1	nt	-0.1	nt	3.7[16.7 µM]	nt	nt
CN1C(=O)c2cc(NC(=O)c3cccc(C(F)(F)F)c3)ccc2OC[C@H]2O[C@H](CC(=O)O)CC[C@@H]21	nt	0.3	nt	nt	nt	nt
COc1ccc2c(c1)C(C)=CC(C)(C)N2S(=O)(=O)c1ccc(Br)cc1	-0.7	0.3	6.2	114.0*	nt	nt
CCCCNC(=S)Nc1cccc2cnccc12	-1.3	-0.5	-4.5	19.9	-4.6	-26.4
CCCNC(=O)N1CC2(CN(S(=O)(=O)c3ccc(OC)cc3)C2)c2c(n(C)c3cc(OC)ccc23)[C@@H]1CO	nt	-0.1	nt	nt	nt	nt
Cc1cccnc1NS(=O)(=O)c1ccccc1	nt	43.6*	-14.4	-6.6	nt	nt
O=C(c1ccccn1)N1CC(=O)N2[C@H](CO)[C@H](c3ccc(C#CC4CCCC4)cc3)[C@@H]2C1	nt	0.9	nt	nt	nt	nt
CC(=O)n1cc(N(C(=O)CCl)c2ccc([N+](=O)[O-])cc2)c2ccccc21	-6.5	-0.3	-27.6	-6.5	-4.1	-12.4
COC(=O)CSc1nc(C(C)C)nc2ccccc12	1.4	nt	-4.1	-6.8	2.0	5.9
Cc1nc2nc(C)c(C)nc2nc1C	nt	42.9*	18.9	-8.3	nt	nt
COC(=O)C1CC(O)CN1C(=O)Nc1cccc(C(F)(F)F)c1 (configuration not stated)	-3.8	43.3*	16.4	-6.4	-6.5	-0.4
O=C(OCC(=O)N1CCc2ccccc21)c1ccc(Cl)nc1	2.3	nt	-2.0	-8.6	3.5	3.2
CC(C)NC(=O)N(C)C[C@H]1Oc2c(NC(=O)Nc3ccccc3)cccc2C(=O)N([C@@H](C)CO)C[C@@H]1C	nt	-0.2	nt	2.8[16.7 µM]	nt	nt

Compound activity: PubChem, several laboratories
